Rpn11 inh – inhibitors of human proteasome Rpn11. O00487. human 26S proteasome, Ub4-pepOG fluorescence polarization; 20S core pre-blocked with epoxomicin. inhibition, % at 20 µM. 360,000 compounds, 0.59% hits;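 active means inhibition at 20 µM, scaled to each plate's controls, above about 33%, limit read from the data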
TPT1 inhibitor – inhibitors of Candida albicans tRNA 2'-phosphotransferase TPT1; recombinant caTPT1, FP RNA substrate dephosphorylation; inhibition, % at 5 µM; 300,000 compounds, 0.81% hits;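 active means inhibition above the mean of all tested compounds plus 3 SD, set per screening campaign, cut at about 24% in these data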
CSN deneddyl inh – blocks human CSN-mediated cullin deneddylation. Q92905. AID 651999. inhibition, % at 12.5 µM. 360,000 compounds, 0.38% hits. Purified CSN, SCF-Nedd8-OG deneddylation, fluorescence polarization;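 active means pattern-corrected inhibition above about 35%, with an unprinted fluorescence ratio check between 0.5 and 1.5, limit read from the data, passing the limit was not always enough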
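assay system = purified human Csn5 enzyme expressed in HEK293T cells | amount = 0.24 nM enzyme | buffer or medium = Tris/NaCl/DTT buffer, pH 7.5 | reagent = 10 nM SCFSkp2-Nedd8OG | compound = one concentration, 12.5 µM, 0.25% DMSO | times = 90 min reaction at room temperature | signal = FP | read-out basis = % inhibition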
HNF4A DNA FP – change in binding of human HNF4 alpha to DNA; P41235; HNF4a-FITC DNA binding, fluorescence polarization, 1 h; activity change, % at 10 µM; 360,000 compounds, 0.3% hits; AID 1224865; in the data active means activity change above about 30%, passing the limit was not always enough
Target sequence (P41235 whole entry, looked up): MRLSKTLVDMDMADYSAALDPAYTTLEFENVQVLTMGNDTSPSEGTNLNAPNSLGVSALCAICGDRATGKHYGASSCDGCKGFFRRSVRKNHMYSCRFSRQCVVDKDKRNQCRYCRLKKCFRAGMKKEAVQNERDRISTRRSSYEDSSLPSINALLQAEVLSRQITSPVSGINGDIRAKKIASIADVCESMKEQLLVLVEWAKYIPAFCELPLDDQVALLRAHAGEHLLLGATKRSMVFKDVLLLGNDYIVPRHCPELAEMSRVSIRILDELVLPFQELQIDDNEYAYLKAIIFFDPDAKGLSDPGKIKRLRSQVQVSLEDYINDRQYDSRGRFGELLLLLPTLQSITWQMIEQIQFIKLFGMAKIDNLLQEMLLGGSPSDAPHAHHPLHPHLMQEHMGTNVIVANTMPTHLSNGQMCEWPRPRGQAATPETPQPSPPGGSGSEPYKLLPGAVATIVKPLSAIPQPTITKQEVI
SENP1 inh – inhibitors of human SENP1 SUMO protease catalytic domain. AID 624204. 360,000 compounds, 0.21% hits. recombinant SENP1 catalytic domain, CyPet-SUMO1-YPet FRET cleavage. inhibition, % at 10 µM. Q9P0U3;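 active means inhibition at least 30% at 10 µM, raw YFP signal under a set limit, fluorescence ratio 0.5 to 1.5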
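Compound: 10 µM single point, 0.5% DMSO; Test system: hSENP1 catalytic domain, recombinant; Timing: 50 min reaction at room temperature; Technique: FRET, CFP and YFP emission; Control set: no-enzyme wells low, DMSO-plus-enzyme wells high control.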
TPT1 inh confirm – TPT1 (C. albicans) inhibition, confirmation. shares compounds with TPT1 inhibitor. recombinant caTPT1, fluorescence polarization, RNase T1 coupled. inhibition, % at 5 µM. 2,400 compounds, 74% hits. AID 2149;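 active means inhibition above the primary screen limit, the mean inhibition of all tested compounds plus 3 SD, cut at about 25% in these data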
RNase T1 inh – counter-screen for TPT1 inhibitors: inhibitors of Aspergillus oryzae RNase T1 | RNase T1 cleavage, fluorescence polarization, 1536-well | inhibition, % at 5 µM | AID 2153 | 2,400 compounds, 83% hits | shares compounds with TPT1 inhibitor;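 active means inhibition above the solvent-only control well mean plus 3 SD, limit set per screening run, cut at about 23% in these data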;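 further: inhibitors block cleavage so intact labeled substrate keeps polarization high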
Target sequence (P00651 whole entry, looked up): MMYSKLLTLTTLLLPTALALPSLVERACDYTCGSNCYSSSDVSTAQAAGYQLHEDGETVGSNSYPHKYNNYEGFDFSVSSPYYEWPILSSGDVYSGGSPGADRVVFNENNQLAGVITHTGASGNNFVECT
Rpn11 inh conf – Rpn11 inhibition confirmation, single concentration | shares compounds with Rpn11 inh | purified human 26S proteasome, Ub4-pepOG fluorescence polarization; proteasome pretreated with epoxomicin | AID 602318 | inhibition, % at 20 µM | 1,900 compounds, 29% hits
MMP-2 counter-1 – blocks human MMP-2, flagging nonselective RPN11 hits. recombinant MMP-2, FRET peptide cleavage fluorescence. inhibition, % at 20 µM. 1,900 compounds, 4% hits. shares compounds with Rpn11 inh;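 further: human MMP-2 activated beforehand with APMA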
Thrombin inh – thrombin (bovine) inhibition counter-screen. bovine thrombin cleavage of Ub4-pepOG, fluorescence polarization. 1,900 compounds, 13% hits. inhibition, % at 20 µM. shares compounds with Rpn11 inh;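 active means mean inhibition at least 40% at 20 µM, or signal 3 deviations below plate average, so some actives read negative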
SENP1 inh conf – confirmation of human SENP1 SUMO protease inhibitors; shares compounds with SENP1 inh; recombinant SENP1, CyPet-SUMO1-YPet FRET cleavage; inhibition, % at 10 µM; 520 compounds, 34% hits; in the data active means inhibition mostly above about 35%, no sharp cut-off; inactive means mostly below about 32%
SENP1 kin conf – confirmation of human SENP1 SUMO protease inhibitors, kinetic; shares compounds with SENP1 inh; inhibition, % at 10 µM; 520 compounds, 26% hits; recombinant SENP1, CyPet-SUMO1-YPet FRET kinetic cleavage; in the data active means inhibition mostly above about 32%, no sharp cut-off; inactive means mostly below about 29%
CSN deneddyl val – validation of inhibitors of human CSN-mediated cullin deneddylation. shares compounds with CSN deneddyl inh. Csn5 deneddylation of SCF-Nedd8OG, fluorescence polarization, 90 min. inhibition, % at 16.6 µM. 540 compounds, 62% hits. AID 720654; in the data active means inhibition above about 50%
MMP-2 counter-2 – counter-screen for CSN deneddylation inhibitors: human MMP-2 inhibition; 540 compounds, 33% hits; inhibition, % at 16.6 µM; shares compounds with CSN deneddyl inh; recombinant MMP-2, FRET substrate fluorescence, 60 min;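 active means corrected plate-normalized z-score of 5 or more, or -5 or less, or inhibition of 15% or more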
Thrombin counter – blocks bovine thrombin in a CSN deneddylation counter-screen; shares compounds with CSN deneddyl inh; bovine thrombin cleavage of Ub4-pepOG, fluorescence polarization; inhibition, % at 16.6 µM; 540 compounds, 49% hits; AID 720656;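 active means inhibition at or above a set limit, with a fluorescence interference ratio between 0.5 and a set maximum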
HNF4a DNA conf – change in binding of human HNF4 alpha to DNA, retest; activity change, % at 12.5 µM; shares compounds with HNF4A DNA FP; HNF4A-FITC DNA binding, fluorescence polarization, 1 h; 210 compounds, 99% hits; AID 1224897; call rule not given here
Of the large screens only hits and unclear results are named; the others gave an inactive call (follow-up assays come after a bar, where shown). Hits are enriched below; roughly 1.6% of the tested compounds scored in any of these assays. Unless noted, no stated cut-off is given here; in the data, active means inhibition above about 40%; inactive means the rest.

Cc1c(C#N)c(O)[nH]c(=O)c1N=Nc1ccc(Br)cc1C(=O)O	TPT1 inhibitor 29, CSN deneddyl inh 56, HNF4A DNA FP 86, SENP1 inh 38 (not shown: Rpn11 inh) | TPT1 inh confirm 43 | RNase T1 inh 65 | SENP1 inh conf 57 | SENP1 kin conf 34 | CSN deneddyl val inactive | MMP-2 counter-2 inactive | Thrombin counter 53
COc1ccc2[nH]c(=O)c(CN(C(=O)C(C)C)c3ccccc3OC)cc2c1	none
CN1C(=O)/C(=C\C=C2/CCCN2C)N(C)C1=S	Rpn11 inh 77, TPT1 inhibitor 60, HNF4A DNA FP 62 | TPT1 inh confirm 88 | RNase T1 inh 102 | Rpn11 inh conf 74 | MMP-2 counter-1 inactive | Thrombin inh 60 | HNF4a DNA conf 93
CC1=NN(c2ccc(Cl)c(C(=O)O)c2)C(=O)/C1=C\c1ccc(-c2ccc(C(=O)O)cc2)o1	none (no result: TPT1 inhibitor)
COc1ccc2c(/C=N/Nc3ccc(C(=O)O)cc3)c[nH]c2c1	TPT1 inhibitor 56, HNF4A DNA FP 52 (not shown: Rpn11 inh) | TPT1 inh confirm 39 | RNase T1 inh 50 | HNF4a DNA conf 35
C[n+]1c(-c2ccccc2)cc2c(=Cc3ccccc3)c3ccccc3n21	none (no result: TPT1 inhibitor)
COc1ccc(NC(=O)CN(C)C(=O)CSc2nc3ccccc3s2)cc1	TPT1 inhibitor 36, HNF4A DNA FP 43 (not shown: Rpn11 inh) | TPT1 inh confirm 36 | RNase T1 inh 45 | HNF4a DNA conf 46
Cc1cc(/C=C2\SC(=S)N(C)C2=O)c(C)n1-c1ccccc1O	TPT1 inhibitor 146.7, CSN deneddyl inh 38.9 (not shown: Rpn11 inh) | TPT1 inh confirm 146.7 | RNase T1 inh 142.2 | CSN deneddyl val 63.0 | MMP-2 counter-2 inactive | Thrombin counter 36.5
Cc1ccc(CNc2ccc3c(c2)nc(C)n3C)cc1	none
COc1cccc(C(C(=O)NC2CCCC2)N(C(=O)c2ccco2)c2ccc(-n3cnnn3)c(C)c2)c1OC (centres undefined)	none
COC(=O)[C@H]1[C@H]2C[C@@H]3c4[nH]c5cc(OC)ccc5c4CCN3C[C@H]2C[C@@H](OC(=O)c2ccc(N)cc2)[C@@H]1OC	TPT1 inhibitor 62, HNF4A DNA FP 43 (not shown: Rpn11 inh) | TPT1 inh confirm 86 | RNase T1 inh 91 | HNF4a DNA conf 65
Cc1c(N2C(=O)/C(=C\c3ccc(N(C)C)cc3)N(C)C2=S)c(=O)n(-c2ccccc2)n1C	TPT1 inhibitor 150.3, CSN deneddyl inh 75.4, HNF4A DNA FP 43.9, SENP1 inh 69.3 (not shown: Rpn11 inh) | TPT1 inh confirm 132.4 | RNase T1 inh 133.4 | CSN deneddyl val 85.4 | MMP-2 counter-2 inactive | Thrombin counter 67.9
NS(=O)(=O)c1cccc(NC(=O)CN2C(=O)C(=O)N(Cc3ccccc3)C2=O)c1	none (no result: TPT1 inhibitor)
CCC(=O)N1CCc2cc(S(=O)(=O)CCC(=O)N3CCN(c4ccc(C(C)=O)cc4)CC3)ccc21	none
CCOc1ccc(-c2c(C(=O)N/N=C/C3CC=CCC3)nnn2-c2nonc2N)cc1 (centres undefined)	none
CCC(c1nnnn1Cc1ccco1)N(CCc1ccccc1)Cc1cc2cc(C)ccc2[nH]c1=O (centres undefined)	none
C=CCN1C(=O)C2(OCCCO2)c2cc(Cl)ccc21	none
CCN1C(=O)CS/C1=C(\C#N)S(=O)(=O)c1ccccc1	Rpn11 inh 42, TPT1 inhibitor 104, HNF4A DNA FP 40 | TPT1 inh confirm 80 | RNase T1 inh 90 | Rpn11 inh conf inactive | MMP-2 counter-1 inactive | Thrombin inh inactive | HNF4a DNA conf 43
CN(C(=O)COC(=O)c1ccc([N+](=O)[O-])cc1N)c1ccccc1	TPT1 inhibitor 84, CSN deneddyl inh 42, HNF4A DNA FP 43 | TPT1 inh confirm 75 | RNase T1 inh 82 | HNF4a DNA conf 92
CCCC(=O)Nc1cc(-c2nnc(OC)c3ccccc23)ccc1N1CCCCC1	none (no result: Rpn11 inh, CSN deneddyl inh, HNF4A DNA FP, SENP1 inh)
N#CCC(=O)Nc1ccc(C(=O)NCC(c2ccco2)N2CCCCC2)cc1 (centres undefined)	TPT1 inhibitor 48, CSN deneddyl inh 42, HNF4A DNA FP 67 (not shown: Rpn11 inh) | TPT1 inh confirm 56 | RNase T1 inh 66 | HNF4a DNA conf 44
Cc1ccc(S(=O)(=O)Nc2ccc3ccccc3c2[N+](=O)[O-])cc1	none (no result: TPT1 inhibitor)
Cc1ccc(N=Cc2sc(O)c3ccccc23)cc1	TPT1 inhibitor 142.4, CSN deneddyl inh 40.4 (not shown: Rpn11 inh) | TPT1 inh confirm 111.3 | RNase T1 inh 109.2 | CSN deneddyl val 82.5 | MMP-2 counter-2 inactive | Thrombin counter 57.0
N#Cc1cnc(SCC(=O)c2ccccc2)nc1N	none
N#Cc1c(-c2ccccc2)nc(SCc2ccc(Cl)cc2)[nH]c1=O	none

Screening results deposited in PubChem BioAssay by several laboratories.
